Assay results: ChEMBL document CHEMBL2169772, “Discovery of (2S)-1-[4-(2-{6-amino-8-[(6-bromo-1,3-benzodioxol-5-yl)sulfanyl]-9H-purin-9-yl}ethyl)piperidin-1-yl]-2-hydroxypropan-1-one (MPC-3100), a purine-based Hsp90 inhibitor” (J Med Chem, 2012)
pIC50: −log10 of the molar value.

How the values were obtained:
[1] = system: Mus musculus; assay: Inhibition of HSP90 in mouse liver assessed as induction of HSP70 mRNA expression at 100 mg/kg, po after 6 hrs relative to control; assay type: functional
[2] = AUC in Swiss nude mouse at 100 mg/kg, po by LC-ESI-MS/MS method; assay type: ADME, organism-based; design: dose 100 mg/kg, route oral; conditions: plasma
How it was run: (§1)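 Single oral gavage in mice, vehicle 40% Captisol in phosphate buffer. EDTA plasma from cardiac puncture. Acetonitrile precipitation with internal standard, then LC-ESI-MS/MS quantitation against a 10–10 000 ng/mL standard curve. Cmax and AUC by noncompartmental analysis.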

[3] = Cmax in Swiss nude mouse at 100 mg/kg, po by LC-ESI-MS/MS method; assay type: ADME, organism-based; design: dose 100 mg/kg, route oral; conditions: in vivo; how it was run: as §1
[4] = Oral bioavailability in Swiss nude mouse at 10 mg/kg by LC-ESI-MS/MS method; assay type: ADME, organism-based; conditions: in vivo
How it was run: (§2)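 Mice dosed by oral gavage, vehicle DMA/PEG300/EtOH/H2O (3/40/12/45, v/v/v/v). Blood drawn by cardiac puncture into EDTA plasma. Three or five animals per time point. Plasma precipitated with acetonitrile plus internal standard. Quantified by LC-ESI-MS/MS against a 10–10 000 ng/mL standard curve with QC samples. Noncompartmental analysis.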

[5] = AUC in Swiss nude mouse at 10 mg/kg, po by LC-ESI-MS/MS method; assay type: ADME, organism-based; design: dose 10 mg/kg, route oral; conditions: plasma; how it was run: as §2
[6] = Cmax in Swiss nude mouse at 10 mg/kg, po by LC-ESI-MS/MS method; assay type: ADME, organism-based; design: dose 10 mg/kg, route oral; conditions: in vivo; how it was run: as §2
[7] = Tmax in Swiss nude mouse at 10 mg/kg, po by LC-ESI-MS/MS method; assay type: ADME, organism-based; design: dose 10 mg/kg, route oral; conditions: in vivo; how it was run: as §2
[8] = AUC in Swiss nude mouse at 2.5 mg/kg, iv by LC-ESI-MS/MS method; assay type: ADME, organism-based; design: dose 2.5 mg/kg, route intravenous; conditions: plasma
How it was run: (§3)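 Intravenous dose in mice, vehicle DMA/PEG300/EtOH/H2O 3/40/12/45. Sampling at 5, 15, 30, 60, 120, 240, 480 and 720 min, three or five animals per time point. Cardiac-puncture EDTA plasma. Acetonitrile protein precipitation with internal standard, then LC-ESI-MS/MS (10–10 000 ng/mL curve). Parameters by noncompartmental fit.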

[9] = Half life in Swiss nude mouse at 2.5 mg/kg, iv by LC-ESI-MS/MS method; assay type: ADME, organism-based; design: dose 2.5 mg/kg, route intravenous; conditions: in vivo; how it was run: as §3
[10] = Volume of distribution in Swiss nude mouse at 2.5 mg/kg, iv by LC-ESI-MS/MS method; assay type: ADME, organism-based; design: dose 2.5 mg/kg, route intravenous; conditions: in vivo; how it was run: as §3
[11] = system: Mus musculus; assay: Hepatic clearance in Swiss nude mouse at 2.5 mg/kg, iv by LC-ESI-MS/MS method; assay type: ADME, organism-based, Liver; design: dose 2.5 mg/kg, route intravenous; conditions: in vivo; how it was run: as §3
[12] = (§4) Metabolic stability in human liver microsomes assessed as percent of residual drug in presence of NADPH incubated for 40 mins by LC-ESI-MS/MS method; assay type: ADME, Microsome; conditions: liver microsomes, read-out: Stability
How it was run: (§5)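 Test article incubated in duplicate with human liver microsomes (0.5 mg/mL protein) in 100 mM potassium phosphate pH 7.4. Started with 1 mM NADPH. Stopped with acetonitrile at 0, 10, 20 and 40 min. LC-MS/MS peak area at 40 min reported as percent of 0 min. No-NADPH control incubated for 40 min.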

[13] = Cytotoxicity against human NCI-ADR-RES cells overexpressing P-gp 1 assessed as inhibition of tumor growth incubated for 72 hrs by luminometry; assay type: functional, cell-based
How it was run: (§6)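 Cells seeded at 5000 per well in DMEM with 10% serum and left overnight. Compound added from DMSO dilutions (0.4% DMSO final) for 72 h. After 5 min at room temperature, ATPLite two-step lysis and substrate added, 5 min incubation, then luminescence read. Values are the mean of at least two experiments.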

[14] = system: HCT-116; assay: Cytotoxicity against human HCT116 cells assessed as inhibition of tumor growth incubated for 72 hrs by luminometry; assay type: functional, cell-based; conditions: HCT-116, 72 h; how it was run: as §6
[15] = biological target: T1, Heat shock protein HSP90 (Homo sapiens, UniProt P07900+P08238); assay: Inhibition of human HSP90 using BODIPY labelled geldanamycin as substrate by fluorescence polarization assay; assay type: protein assay
[16] = biological target: T1, Heat shock protein HSP90; assay: Inhibition of human HSP90 in HCT116 cells expressing Her2 gene assessed as degradation of Her2 after 4 hrs by luciferase reporter gene assay; assay type: cell-based; conditions: hct-116
How it was run: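 HCT116 cells stably transfected with Her2 kinase domain (aa 641–975) fused to firefly luciferase. Seeded at 10 000 per well in DMEM with 10% serum and left overnight. Compound added from DMSO (0.4% final) for 4 h. Steady-Glo added at room temperature for 5 min, then luminescence read.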

[17] = Oral bioavailability in Swiss nude mouse at 100 mg/kg administered using captisol and phosphate buffer system formulation by LC-ESI-MS/MS method; conditions: in vivo
[18] = system: HCT-116; assay: Ratio of IC50 for human NCI-ADR-RES cells overexpressing P-gp1 to IC50 for human HCT116 cells; assay type: functional
[19] = Lipophilicity, log P of the compound; assay type: physicochemical; conditions: octanol/water
[20] = system: Liver microsomes; assay: as §4; assay type: ADME, Microsome; conditions: microsomes, 40 min; how it was run: as §5
[21] = Solubility of compound in phosphate buffer at pH 7.4; assay type: physicochemical

| Compound | fold change (FC) [1] | AUC [2] [ng·h/mL] | Cmax [3] [ng/mL] | bioavailability [4] [%] | AUC [5] [ng·h/mL] | Cmax [6] [ng/mL] | Tmax [7] [min] | AUC [8] [ng·h/mL] | half-life [9] [min] | Vd [10] [L/kg] | CLH [11] [mL/min/kg] | remaining at 40 min [12] [%] | pIC50 [13] | pIC50 [14] | IC50 [15] [nM] | IC50 [16] [nM] | bioavailability [17] [%] | pIC50 [15] | other results |
| --- | --- | --- | --- | --- | --- | --- | --- | --- | --- | --- | --- | --- | --- | --- | --- | --- | --- | --- | --- |
| Nc1ncnc2c1nc(Sc1cc3c(cc1Br)OCCO3)n2CCC1CCN(C(=O)CO)CC1 | 1.7 | 18200 | 7530 | 34 | 702 | 55 | 15 | 517 | 51 | 5.93 | 80.55 | 45 | 5.00 | 6.09 | 90 | 40 | > 50 |  |  |
| Nc1ncnc2c1nc(Sc1cc3c(cc1Br)OCCO3)n2CCC1CCN(C=O)CC1 | 2.3 | 38000 | 8540 | 30 | 1180 | 312 | 60 | 967 | 16.8 | 1.05 | 43.08 | 42 | 5.68 | 6.17 | 60 | 49 | > 50 |  |  |
| C[C@@H](O)C(=O)N1CCC(CCn2c(Sc3cc4c(cc3Br)OCO4)nc3c(N)ncnc32)CC1 | 24 | 50300 | 8400 | 37 | 2410 | 1430 | 15 | 1650 | 36 | 1.32 | 25.22 | 58 | 5.48 | 6.19 | 110 | 90 | > 50 |  |  |
| CC(C)N1CCC(CCn2c(Sc3cc4c(cc3Br)OCO4)nc3c(N)ncnc32)CC1 |  |  |  |  |  |  |  |  |  |  |  |  | 5.14 | 5.59 | 900 | 320 |  |  | Ratio IC50 [18]: 2 |
| Nc1ncnc2c1nc(Sc1cc3c(cc1Br)OC(F)(F)O3)n2CCC1CCN(C=O)CC1 |  |  |  |  |  |  |  |  |  |  |  | 0 |  |  |  |  |  | < 5.30 | logP [19]: 4.82 |
| C[C@H](O)C(=O)N1CCC(CCn2c(Sc3cc4c(cc3Br)OCCO4)nc3c(N)ncnc32)CC1 | 3.2 | 40400 | 11600 | 20 | 1190 | 564 | 30 | 1460 | 25.8 | 1.07 | 28.53 | 45 | 5.19 | 6.33 | 150 | 74 | > 50 |  |  |
| C[C@@H](O)C(=O)N1CCC(CCn2c(Sc3cc4c(cc3Br)OCCO4)nc3c(N)ncnc32)CC1 | 3.8 | 32600 | 9300 | 32 | 1960 | 1180 | 60 | 1530 | 36 | 1.35 | 27.32 | 35 | 5.01 | 6.04 | 110 | 69 | > 50 |  |  |
| Nc1ncnc2c1nc(Sc1cc3c(cc1Br)OCO3)n2CCC1CCN(C=O)CC1 | 47 | 63900 | 10900 | 35 | 1810 | 354 | 60 | 1320 | 30 | 1.45 | 31.65 | 17 | 5.55 | 6.37 | 150 | 70 | > 50 |  | logP [19]: 3.42 |
| Nc1ncnc2c1nc(Sc1cc3c(cc1Br)OCO3)n2CCC1CCN(C(=O)CO)CC1 | 18 | 25100 | 7780 | 57 | 1320 | 588 | 15 | 574 | 30 | 3 | 72.65 | 54 | 5.70 | 6.42 | 110 | 60 | > 50 |  |  |
| Nc1ncnc2c1nc(Sc1cc3c(cc1Br)OCO3)n2CCC1C[C@H]2CC[C@@H](C1)O2 (some centres undefined) |  |  |  |  |  |  |  |  |  |  |  |  |  |  |  |  |  |  | Stability [20]: Unstable |
| Nc1ncnc2c1nc(Sc1cc3c(cc1Br)OCO3)n2CCC(N)C1CC1 (centres undefined) |  |  |  | 0.4 |  |  |  |  |  |  |  | 75 |  |  | 80 |  |  |  | solubility [21]: > 100 µM |
| CN1[C@@H]2CC[C@H]1CC(CCn1c(Sc3cc4c(cc3Br)OCO4)nc3c(N)ncnc31)C2 (some centres undefined) |  |  |  |  |  |  |  |  |  |  |  |  |  |  |  |  |  |  | Stability [20]: Unstable |
